Laboratory results as given in ChEMBL document CHEMBL1148948, “Biotransformation of nobiletin by Aspergillus niger and the antimutagenic activity of a metabolite, 4'-hydroxy-5,6,7,8,3'-pentamethoxyflavone” (2004).
Calls of active or inactive are those of the source.

Key:
Format in all cases: functional, organism-based
Settings in all cases: Salmonella enterica subsp. enterica serovar Typhimurium
Salmonella typhimurium [1] = assay: Antimutagenic activity in Salmonella Typhimurium TA1535 carrying pSK1002 containing umuC'-lacZ fused gene assessed as suppression of MeIQ-induced SOS response to alteration in DNA synthesis measured by beta-galactosidase activity by Umu test
How it was run: (§1)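 S. typhimurium TA1535/pSK1002 (umuC′-′lacZ fusion on the plasmid). The overnight culture was diluted 50-fold in fresh TGA medium and grown at 37 °C to A600 0.25-0.30. SOS induction was read as β-galactosidase activity in Miller units. The S9 mix used rat liver S9 (phenobarbital/5,6-benzoflavone-pretreated males) with G-6-P, NADH and NADPH cofactors.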

Salmonella typhimurium [2] = assay: Antimutagenic activity in Salmonella Typhimurium TA1535 carrying pSK1002 containing umuC'-lacZ fused gene assessed as suppression of 0.1 j/M2 UV light-induced SOS response to alteration in DNA synthesis measured by beta-galactosidase activity by Umu test; how it was run: as §1
Salmonella typhimurium [3] = assay: Antimutagenic activity in Salmonella Typhimurium TA1535 carrying pSK1002 containing umuC'-lacZ fused gene assessed as suppression of furyfuramide-induced SOS response to alteration in DNA synthesis measured by beta-galactosidase activity by Umu test; how it was run: as §1
Salmonella typhimurium [4] = assay: Antimutagenic activity in Salmonella Typhimurium TA1535 carrying pSK1002 containing umuC'-lacZ fused gene assessed as suppression of Trp-P-1-induced SOS response to alteration in DNA synthesis measured by beta-galactosidase activity by Umu test; how it was run: as §1

Measured: Activity

COc1ccc(-c2cc(=O)c3c(OC)c(OC)c(OC)c(OC)c3o2)cc1OC
active: all assays above
